Reference: paper PMC2884008 (Chemistry & biology, 2010)
“Also recorded” adds a separate entry of the source. Like-named read-outs stand apart in the source and are kept apart here. One block for each compound: values may come before it.

Key:
p300 HAT = biological target: T1, p300 HAT (Homo sapiens, UniProt Q09472, DEL1529-1560/M1652G); experiment: direct radioactive 14C-acetyl-CoA transfer p300 HAT assay; format: biochemical; conditions: for p300 HAT inhibition, in words: analogs compared with C646
T1 sequence (Q09472 with tags, fused parts or gaps DEL1529-1560/M1652G limits assumed): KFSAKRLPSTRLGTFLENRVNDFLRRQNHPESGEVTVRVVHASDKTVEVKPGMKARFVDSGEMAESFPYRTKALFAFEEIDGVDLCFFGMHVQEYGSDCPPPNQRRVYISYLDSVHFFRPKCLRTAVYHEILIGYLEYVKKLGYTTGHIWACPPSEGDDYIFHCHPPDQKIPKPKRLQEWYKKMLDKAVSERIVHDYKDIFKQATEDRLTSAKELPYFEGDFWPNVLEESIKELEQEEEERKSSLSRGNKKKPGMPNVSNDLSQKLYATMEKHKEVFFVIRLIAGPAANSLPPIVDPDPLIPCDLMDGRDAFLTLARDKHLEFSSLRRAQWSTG

[1] = biological target: PCAF histone acetyltransferase (Homo sapiens, UniProt Q92831); experiment: coupled spectrophotometric PCAF assay; format: biochemical; conditions: compound at 10 μM
PCAF histone acetyltransferase, sequence (Q92831 493-658 limits assumed): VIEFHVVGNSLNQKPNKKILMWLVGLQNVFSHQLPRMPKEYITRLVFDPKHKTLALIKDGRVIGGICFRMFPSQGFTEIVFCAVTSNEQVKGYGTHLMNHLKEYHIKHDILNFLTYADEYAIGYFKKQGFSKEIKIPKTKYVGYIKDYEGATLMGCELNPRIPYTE

p300 HAT mutant W1466F = experiment: C646 inhibition of p300 HAT mutant W1466F; format: biochemical; conditions: Ki = IC50/(S/Km+1)
[2] = system: three melanoma and three non-small cell lung cancer lines; experiment: 3H-thymidine incorporation in cancer cell line panel; format: cell-based, human; conditions: 24 h
Outline: (§1)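 Melanoma lines were grown in DMEM and NSCLC lines in RPMI 1640, both with 10% FBS, pen-strep and L-glutamine. About 5000 cells/well at ~60% sub-confluence were attached at 37°C, then exposed 24 h with DMSO at 0.2% in every condition. 3H-thymidine was added at 10 μCi/ml final for 5 h; cells were harvested onto filters and counted. Triplicates; counts normalized to pre-treatment counts.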

p300 HAT mutant T1411A = experiment: C646 inhibition of p300 HAT mutant T1411A; format: biochemical; conditions: Ki = IC50/(S/Km+1)
WM35 = experiment: cell cycle analysis by propidium iodide FACS, WM35; format: cell-based, human; conditions: 20 μM, 24 h
Outline: (§2)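 Cells were exposed to 20 μM test compound or DMSO for 24 h. More than 10^6 cells were fixed in 70% ethanol at 4°C for ≥2 h, rehydrated in PBS and stained 20 min at 37°C with PI in 0.1% Triton X-100/PBS containing RNase A. DNA content was read by flow cytometry, and the S-phase fraction was taken as the read-out.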

[3] = biological target: Sas histone acetyltransferase (Saccharomyces cerevisiae, UniProt P40963); experiment: direct radioactive HAT assay with SAS complex; format: biochemical; conditions: compound at 10 μM
Sas histone acetyltransferase, sequence (P40963 whole entry): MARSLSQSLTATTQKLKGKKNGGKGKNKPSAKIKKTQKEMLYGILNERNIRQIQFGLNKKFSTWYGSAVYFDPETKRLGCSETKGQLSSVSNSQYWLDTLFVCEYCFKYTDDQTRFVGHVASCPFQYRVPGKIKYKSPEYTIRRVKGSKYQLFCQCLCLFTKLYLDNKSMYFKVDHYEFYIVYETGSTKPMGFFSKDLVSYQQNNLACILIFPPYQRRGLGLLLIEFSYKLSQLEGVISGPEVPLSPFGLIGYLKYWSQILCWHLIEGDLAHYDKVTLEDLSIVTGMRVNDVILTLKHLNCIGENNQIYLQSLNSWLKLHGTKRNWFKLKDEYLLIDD
Sas histone acetyltransferase, sequence (Q04003 whole entry partner): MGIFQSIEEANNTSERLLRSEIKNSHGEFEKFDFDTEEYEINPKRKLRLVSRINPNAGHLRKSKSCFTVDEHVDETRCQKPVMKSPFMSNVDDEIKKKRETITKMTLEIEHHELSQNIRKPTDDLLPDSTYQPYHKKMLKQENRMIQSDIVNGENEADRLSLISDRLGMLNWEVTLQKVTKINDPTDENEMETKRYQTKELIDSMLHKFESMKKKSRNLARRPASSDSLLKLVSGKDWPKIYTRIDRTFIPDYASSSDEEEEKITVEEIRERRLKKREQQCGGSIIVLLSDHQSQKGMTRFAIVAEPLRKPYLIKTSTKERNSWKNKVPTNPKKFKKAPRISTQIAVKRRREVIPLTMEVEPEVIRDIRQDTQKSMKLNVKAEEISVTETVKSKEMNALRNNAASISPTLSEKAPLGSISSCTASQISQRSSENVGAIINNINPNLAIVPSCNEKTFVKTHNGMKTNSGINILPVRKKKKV
Sas histone acetyltransferase, sequence (Q99314 whole entry partner): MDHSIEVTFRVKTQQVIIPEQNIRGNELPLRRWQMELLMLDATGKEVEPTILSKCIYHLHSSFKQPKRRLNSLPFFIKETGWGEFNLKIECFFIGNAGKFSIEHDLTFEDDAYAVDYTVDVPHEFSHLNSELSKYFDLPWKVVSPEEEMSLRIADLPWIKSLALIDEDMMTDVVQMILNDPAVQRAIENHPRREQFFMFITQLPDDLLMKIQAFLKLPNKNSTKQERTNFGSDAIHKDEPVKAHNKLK
Outline: (§3)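 Enzyme: Rtt109/Vps75 70 ng, yGcn5 15 ng, SAS 300 ng, hMOZ 1 μg. After 10 min at 30°C, reactions were started with 20 μM 12C/14C-AcCoA (1:1) and run 2–4 min. Product was resolved by Tris-Tricine SDS-PAGE and quantified by autoradiography. Duplicates.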

p300 HAT mutant Y1467F = experiment: C646 inhibition of p300 HAT mutant Y1467F; format: biochemical; conditions: Ki = IC50/(S/Km+1)
[4] = biological target: serotonin N-acetyltransferase (Ovis aries, UniProt Q29495); experiment: coupled spectrophotometric AANAT assay; format: biochemical; conditions: compound at 10 μM
serotonin N-acetyltransferase, sequence (Q29495 whole entry): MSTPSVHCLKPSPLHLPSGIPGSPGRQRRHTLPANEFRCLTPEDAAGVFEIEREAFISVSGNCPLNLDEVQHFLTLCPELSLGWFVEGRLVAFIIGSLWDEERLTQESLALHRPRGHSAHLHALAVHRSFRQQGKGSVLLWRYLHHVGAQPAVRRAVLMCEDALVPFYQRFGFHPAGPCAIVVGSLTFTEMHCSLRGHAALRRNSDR

[5] = biological target: Rtt109 histone acetyltransferase (Saccharomyces cerevisiae, UniProt Q07794); experiment: direct radioactive HAT assay with Rtt109/Vps75 complex; format: biochemical; conditions: compound at 10 μM
Rtt109 histone acetyltransferase, sequence (Q07794 whole entry): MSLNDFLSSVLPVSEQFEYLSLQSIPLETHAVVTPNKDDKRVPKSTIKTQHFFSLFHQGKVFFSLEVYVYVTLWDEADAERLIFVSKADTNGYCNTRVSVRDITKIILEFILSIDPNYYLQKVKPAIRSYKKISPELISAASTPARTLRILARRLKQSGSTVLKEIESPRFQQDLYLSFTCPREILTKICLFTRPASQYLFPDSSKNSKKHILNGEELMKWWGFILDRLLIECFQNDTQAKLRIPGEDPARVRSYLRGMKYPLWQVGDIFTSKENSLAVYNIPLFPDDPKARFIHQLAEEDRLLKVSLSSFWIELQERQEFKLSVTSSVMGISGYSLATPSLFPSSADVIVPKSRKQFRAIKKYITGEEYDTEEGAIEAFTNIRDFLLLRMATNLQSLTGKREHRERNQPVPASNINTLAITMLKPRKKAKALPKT
Rtt109 histone acetyltransferase, sequence (P53853 whole entry partner): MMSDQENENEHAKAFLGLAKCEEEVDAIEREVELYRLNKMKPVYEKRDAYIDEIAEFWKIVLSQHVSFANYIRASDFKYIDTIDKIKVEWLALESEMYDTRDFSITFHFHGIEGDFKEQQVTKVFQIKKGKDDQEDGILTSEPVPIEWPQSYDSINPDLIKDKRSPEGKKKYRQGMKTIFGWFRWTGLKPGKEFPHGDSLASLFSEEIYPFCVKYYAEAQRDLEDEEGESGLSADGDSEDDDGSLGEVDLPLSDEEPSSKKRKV
Outline: as §3

[6] = system: immortalized murine fibroblast cell line, NIH3T3; experiment: 3H-thymidine incorporation in NIH3T3; format: cell-based; conditions: 20 μM
p300 HAT mutant R1410A = experiment: C646 inhibition of p300 HAT mutant R1410A; format: biochemical; conditions: Ki = IC50/(S/Km+1)
melanoma line WM35 = experiment: 3H-thymidine incorporation in WM35; format: cell-based, human; conditions: C646 10 μM or Lys-CoA-Tat 25 μM, 24 h
Outline: as §1

melanoma line WM983A = experiment: 3H-thymidine incorporation in WM983A; format: cell-based, human; conditions: 24 h
Outline: as §1

lung cancer line H23 = experiment: 3H-thymidine incorporation in H23; format: cell-based, human; conditions: C646 10 μM or Lys-CoA-Tat 25 μM, 24 h
Outline: as §1

WM983A = experiment: cell cycle analysis by propidium iodide FACS, WM983A; format: cell-based, human; conditions: 20 μM, 24 h
Outline: as §2

[7] = biological target: GCN5 histone acetyltransferase (Saccharomyces cerevisiae, UniProt Q03330); experiment: direct radioactive HAT assay with yeast GCN5; format: biochemical; conditions: compound at 10 μM
GCN5 histone acetyltransferase, sequence (Q03330 whole entry): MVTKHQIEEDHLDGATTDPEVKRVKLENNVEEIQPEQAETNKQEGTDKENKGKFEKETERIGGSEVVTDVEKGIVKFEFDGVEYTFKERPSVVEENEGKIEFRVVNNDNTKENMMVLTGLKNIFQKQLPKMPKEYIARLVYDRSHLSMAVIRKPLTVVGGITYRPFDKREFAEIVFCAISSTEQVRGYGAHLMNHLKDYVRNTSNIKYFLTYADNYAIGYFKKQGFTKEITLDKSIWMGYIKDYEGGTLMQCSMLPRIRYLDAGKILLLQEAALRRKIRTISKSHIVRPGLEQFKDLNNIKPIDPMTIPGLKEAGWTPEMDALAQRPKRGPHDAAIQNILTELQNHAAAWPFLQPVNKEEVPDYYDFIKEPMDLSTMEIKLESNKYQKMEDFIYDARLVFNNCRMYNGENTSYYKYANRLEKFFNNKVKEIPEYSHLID
Outline: as §3

[8] = system: C3H 10T1/2 mouse fibroblasts; experiment: histone acetylation in mouse cells, western blots of SDS and acid-urea gels; format: cell-based
Outline: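 C3H 10T1/2 fibroblasts were grown in DMEM/10% FCS at 37°C, 6% CO2, then made quiescent in 0.5% FCS for 18–20 h. TSA at 33 nM was added for the final 30 min where used. Histones were acid-extracted, run on SDS and acid-urea gels and western blotted.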

[9] = thiol adduct formation by NMR and chromatography; format: physicochemical; conditions: buffer conditions of the enzyme assay
WM983A cells = experiment: global histone H3 acetylation in WM983A cells by western blotting; format: cell-based, human; conditions: 6 h, increasing concentrations
[10] = biological target: MOZ histone acetyltransferase (Homo sapiens, UniProt Q92794); experiment: direct radioactive HAT assay with hMOZ; format: biochemical; conditions: compound at 10 μM
MOZ histone acetyltransferase, sequence (Q92794 497-780 limits assumed): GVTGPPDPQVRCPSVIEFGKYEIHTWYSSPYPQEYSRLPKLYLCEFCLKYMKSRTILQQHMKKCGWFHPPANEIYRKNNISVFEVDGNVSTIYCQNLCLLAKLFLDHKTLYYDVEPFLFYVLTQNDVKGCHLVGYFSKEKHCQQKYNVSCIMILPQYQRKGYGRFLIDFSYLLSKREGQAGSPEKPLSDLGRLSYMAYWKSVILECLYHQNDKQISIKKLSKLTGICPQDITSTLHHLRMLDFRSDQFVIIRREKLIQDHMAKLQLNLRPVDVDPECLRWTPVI
Outline: as §3

p300/CBP HAT [11] = conditions: read-out: Ki for p300/CBP HAT, cited from earlier work
p300/CBP HAT [12] = experiment: p300 HAT inhibition, literature values; format: biochemical; conditions: Ki compared with C646

Compound: CC1=NN(c2ccc(C(N)=O)cc2)C(=O)C1=Cc1ccc(-c2cc(C)c(C)cc2[N+](=O)[O-])o1 [Compound 6a]
p300 HAT inhibition, in words (p300 HAT): well tolerated

Compound: CC1=NN(c2cccc(C(=O)O)c2)C(=O)C1=Cc1ccc(-c2cc(C)c(C)cc2[N+](=O)[O-])o1 [Compound 6e]
p300 HAT inhibition, in words (p300 HAT): well tolerated

Compound: CC1=NN(c2ccc(S(=O)(=O)O)cc2)C(=O)C1=Cc1ccc(-c2cc(C)c(C)cc2[N+](=O)[O-])o1 [Compound 6f]
p300 HAT inhibition, in words (p300 HAT): well tolerated

Compound: CC1=NN(c2ccc(S(N)(=O)=O)cc2)C(=O)C1=Cc1ccc(-c2cc(C)c(C)cc2[N+](=O)[O-])o1 [Compound 6g]
p300 HAT inhibition, in words (p300 HAT): well tolerated

weakening of p300 inhibitory potency compared with C646 (p300 HAT; relative IC50 referenced to C646): > 15 fold
Compound: COC(=O)c1ccc(N2N=C(C)C(=Cc3ccc(-c4cc(C)c(C)cc4[N+](=O)[O-])o3)C2=O)cc1 [Compound 6h]

Compound: COC(=O)c1cccc(N2N=C(C)C(=Cc3ccc(-c4cc(C)c(C)cc4[N+](=O)[O-])o3)C2=O)c1 [Compound 6i]
p300 HAT inhibition, in words (p300 HAT): well tolerated

p300 HAT inhibition, in words (p300 HAT): substantial reduction in potency
Compound: CC1=NN(c2ccc(C(=O)O)cc2)C(=O)C1=Cc1ccc(-c2cc(C)c(C)cc2CO)o1 [Compound 6l]

inhibition of PCAF [1]: less than 10%
increase of apparent Ki versus wild type p300 (p300 HAT mutant W1466F): 7 fold
increase of apparent Ki versus wild type p300 (p300 HAT mutant T1411A): at least 2 fold
inhibition of Sas [3]: less than 10%
increase of apparent Ki versus wild type p300 (p300 HAT mutant Y1467F): at least 2 fold
inhibition of serotonin N-acetyltransferase [4]: less than 10%
inhibition of Rtt109 [5]: less than 10%
increase of apparent Ki versus wild type p300 (p300 HAT mutant R1410A): at least 2 fold
IC50 (melanoma line WM983A; read-out: IC50 for 3H-thymidine incorporation): 10 to 20 µM
inhibition of GCN5 [7]: less than 10%
thiol adduct formation with DTT or beta-mercaptoethanol [9]: no evidence of reaction
inhibition of MOZ [10]: less than 10%
Compound: CC1=NN(c2ccc(C(=O)O)cc2)C(=O)/C1=C\c1ccc(-c2cc(C)c(C)cc2[N+](=O)[O-])o1 [Compound C646]
3H-thymidine incorporation ([2]; C646 10 μM): capable of reducing; also recorded: Two out of three non-small cell lung adenocarcinoma cell lines demonstrate significant growth inhibition
cell cycle effect (WM35): G1-S cell cycle arrest; also recorded: decrease in %S phase
3H-thymidine incorporation / cell proliferation [6]: not inhibited; also recorded: does not have a significant inhibitory effect
3H-thymidine incorporation (melanoma line WM35): quite susceptible
cell proliferation via 3H-thymidine incorporation (melanoma line WM983A; up to 20 μM): inhibits WM983A melanoma cell proliferation
3H-thymidine incorporation (lung cancer line H23): quite susceptible
cell cycle effect (WM983A): G1-S cell cycle arrest; also recorded: decrease in %S phase
basal acetylation levels of H3 and H4 ([8]; 25 μM, 1-3 h, H3K9ac, H4K12ac): slightly diminished; also recorded: reduces histone H3 and H4 acetylation levels
TSA-inducible acetylation of H3 and H4 ([8]; 25 μM, 1-3 h before TSA (33 nM, final 30 min)): virtually completely inhibits; also recorded: abrogates TSA-induced acetylation
global histone H3 acetylation (WM983A cells): dose-dependent reduction; also recorded: blocks H3 acetylation

Compound: COc1ccc(C(=O)C2=C3OC(C)(C)[C@@H](CC=C(C)C)C[C@@]34C[C@@H](CC=C(C)C)C(C)(C)[C@@](CC=C(C)C)(C2=O)C4=O)cc1O [LTK14]
Ki (p300/CBP HAT [11]; ref Mantelingu et al., 2007, Arif et al., 2009): 5.1 µM
fold weaker than C646 (p300/CBP HAT [12]): about 12 fold

Compound: CC(=O)N[C@@H](CCCCNC(=O)CSCCNC(=O)CCNC(=O)[C@H](O)C(C)(C)COP(=O)(O)OP(=O)(O)OC[C@H]1O[C@@H](n2cnc3c(N)ncnc32)[C@H](O)[C@@H]1OP(=O)(O)O)C(N)=O [Lys-CoA]
Ki (p300/CBP HAT [11]; ref Lau et al., 2000): 0.02 µM
fold more potent than C646 (p300/CBP HAT [12]): 20 fold

Compound: CC(/C=C/C(=O)NO)=C\[C@@H](C)C(=O)c1ccc(N(C)C)cc1 [TSA, trichostatin A, reference compound]
H3 and H4 acetylation after HDAC inhibitor ([8]; TSA 33 nM, 30 min): increased H3 and H4 acetylation

p300 HAT inhibition, in words (p300 HAT): lack p300 inhibitory properties
Compound: Ac-Asp-Asp-Asp-Asp-Tat [Ac-DDDD-Tat, reference compound]
3H-thymidine incorporation, control compounds [2]: no effects
